Here are results for 1 molecule from ChEMBL document CHEMBL1221219, “Selective blockade of 2-arachidonoylglycerol hydrolysis produces cannabinoid behavioral effects” (Nat Chem Biol, 2009).

Calls of active or inactive are those of the source. No cut-off for these calls is given here.

Assay [1] concerns the target T1, Fatty-acid amide hydrolase 1 (Mus musculus, UniProt O08914).
T1 sequence (O08914 whole entry): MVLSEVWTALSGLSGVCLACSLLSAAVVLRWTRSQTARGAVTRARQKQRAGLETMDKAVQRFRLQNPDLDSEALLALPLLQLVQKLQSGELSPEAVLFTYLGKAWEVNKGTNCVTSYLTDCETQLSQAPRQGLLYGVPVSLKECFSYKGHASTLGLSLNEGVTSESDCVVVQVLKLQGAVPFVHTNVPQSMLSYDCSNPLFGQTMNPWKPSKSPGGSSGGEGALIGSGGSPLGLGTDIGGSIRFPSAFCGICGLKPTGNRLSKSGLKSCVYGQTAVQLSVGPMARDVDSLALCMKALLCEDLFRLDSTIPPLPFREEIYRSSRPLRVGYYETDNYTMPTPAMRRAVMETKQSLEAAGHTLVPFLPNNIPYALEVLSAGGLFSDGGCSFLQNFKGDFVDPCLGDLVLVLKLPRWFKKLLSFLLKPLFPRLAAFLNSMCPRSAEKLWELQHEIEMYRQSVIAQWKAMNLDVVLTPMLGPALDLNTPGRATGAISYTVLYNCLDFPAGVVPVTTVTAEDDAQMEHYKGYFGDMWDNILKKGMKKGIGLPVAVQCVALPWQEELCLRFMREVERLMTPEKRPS
The assay is described as follows: Inhibition of FAAH in C57B1/6J mouse brain membrane after 20 mins by using oleamide as a substrate by LC-MS method. It is filed as cell membranes. In short, it runs like this: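 Mouse brain membrane proteome pre-incubated with inhibitor for 30 min at 37°C, then oleamide (FAAH substrate) added. Hydrolysis quantified by an LC-MS substrate assay.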

The test system of assay [2] is Mus musculus. The experiment in a line: Inhibition of PNPLA8 in C57B1/6J mouse brain membrane at 16 mg/kg, ip after 4 hrs by competitive activity-based protein profiling-MudPIT method. In kind it is functional, organism-based. Also on record: dose 16 mg/kg. An outline of the steps:
(§1)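 After i.p. dosing in 4:1 PEG300:Tween80, male C57Bl/6J mice were killed at 4 h. Brain membrane proteomes from treated and vehicle mice were labelled with FP-biotin. Labelled proteins were enriched on avidin, digested on-bead with trypsin and analysed by multidimensional LC-MS. Proteins were identified by SEQUEST, and dosed samples were compared with vehicle.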

In assay [3] the target is T2, Cytosolic phospholipase A2 (Homo sapiens) (UniProt P47712).
T2 sequence (whole entry): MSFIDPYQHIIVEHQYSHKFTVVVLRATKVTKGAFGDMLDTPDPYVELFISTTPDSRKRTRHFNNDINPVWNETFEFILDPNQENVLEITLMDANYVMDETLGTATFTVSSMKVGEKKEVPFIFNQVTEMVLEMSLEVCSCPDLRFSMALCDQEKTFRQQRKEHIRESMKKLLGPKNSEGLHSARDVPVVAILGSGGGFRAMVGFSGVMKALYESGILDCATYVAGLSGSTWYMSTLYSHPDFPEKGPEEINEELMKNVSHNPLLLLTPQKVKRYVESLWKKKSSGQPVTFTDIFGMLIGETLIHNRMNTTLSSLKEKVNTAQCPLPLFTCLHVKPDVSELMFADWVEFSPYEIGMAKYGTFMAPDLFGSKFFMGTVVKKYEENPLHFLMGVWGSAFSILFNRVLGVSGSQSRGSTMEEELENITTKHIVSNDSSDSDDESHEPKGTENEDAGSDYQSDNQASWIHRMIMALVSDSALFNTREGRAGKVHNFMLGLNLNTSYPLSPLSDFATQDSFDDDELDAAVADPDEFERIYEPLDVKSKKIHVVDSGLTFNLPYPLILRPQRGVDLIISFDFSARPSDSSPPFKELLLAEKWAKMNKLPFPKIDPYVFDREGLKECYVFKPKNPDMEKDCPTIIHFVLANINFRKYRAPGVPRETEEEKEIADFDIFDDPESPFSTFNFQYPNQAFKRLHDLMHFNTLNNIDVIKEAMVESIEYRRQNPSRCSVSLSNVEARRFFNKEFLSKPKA
The assay is described as follows: Inhibition of recombinant cPLA2 4a expressed in HEK293 cells at 20 uM by FP-rhodamine labeling method. It is filed as cell-based.

Assay [4] concerns Mus musculus. The experiment in a line: Antinociceptive activity against formalin-induced pain in C57B1/6J mouse assessed as paw lifting or licking during early phase (0 to 10 mins) at 40 m/kg, po administered 2 hrs before formalin challenge pretreated with rimonabant. It is filed as functional, organism-based.
The test system of assay [5] is Mus musculus. The assay is described as follows: Inhibition of LYPLA3 in C57B1/6J mouse brain membrane at 16 mg/kg, ip after 4 hrs by competitive activity-based protein profiling-MudPIT method. It is filed as functional, organism-based. Also on record: dose 16 mg/kg. In short, it runs like this: as §1
For assay [6], the system named is Mus musculus. The experiment in a line: Antinociceptive activity against C57B1/6J mouse at assessed as latency in reaction time required for thermal stimulus-induced tail flicking at 16 mg/kg, ip after 2 hrs. It is filed as functional, organism-based. More on the design: dose 16 mg/kg. In short, it runs like this:
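Tail immersion assay of thermal pain in male C57Bl/6J mice, 6-8 weeks. Dose 16 mg kg^-1 i.p. in 4:1 v/v PEG300:Tween80 at 4 μl g^-1, with vehicle controls.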

In assay [7] the test system is Mus musculus. The experiment in a line: Inhibition of MAGL in intraperitoneally dosed C57B1/6J mouse brain membrane assessed as increase in 2-AG level after 4 hrs relative to control. It is filed as functional, organism-based. An outline of the steps: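 Male C57Bl/6J mice dosed i.p. in 4:1 v/v PEG300:Tween80, with vehicle controls; killed at set times (0.5-24 h, or 4 h). Brain membrane 2-AG hydrolysis measured by LC-MS substrate assay, and brain 2-AG measured by lipid LC-MS, relative to vehicle.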

In assay [8] the target is Cannabinoid receptor 2 (Homo sapiens) (UniProt P34972). The assay is described as follows: Displacement of [3H]CP-55940 from CB2 expressed in CHO cells after 90 mins by liquid scintillation. In kind it is cell-based. For orientation: Loss of bound radioactivity is the signal in a displacement assay; it reports binding, not function.
Assay [9] relates to Mus musculus. The experiment in a line: Decrease in arachidonic acid levels in intraperitoneally dosed C57B1/6J mouse brain after 4 hrs by LC-MS. In kind it is functional, organism-based. In short, it runs like this:
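Male C57Bl/6J mice given 4, 8, 16 or 40 mg kg^-1 i.p. in 4:1 PEG300:Tween80 at 4 μl g^-1, or vehicle, and killed after 4 h. Whole-brain lipids were quantified by LC-MS.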

The target in assay [10] is T2, Cytosolic phospholipase A2 (Homo sapiens). The assay is described as follows: Inhibition of recombinant cPLA2 4a expressed in HEK293 cells assessed as hydrolysis of PAPC to arachidonic acid at 20 uM TLC assay. It is filed as cell-based.
Assay [11] has as its system Mus musculus. The assay is described as follows: Inhibition of PPME1 in C57B1/6J mouse brain membrane at 16 mg/kg, ip after 4 hrs by competitive activity-based protein profiling-MudPIT method. It is filed as functional, organism-based. Also on record: dose 16 mg/kg. In short, it runs like this: as §1
Assay [12] relates to Mus musculus. The assay is described as follows: Inhibition of […] in C57B1/6J mouse brain membrane assessed as residual 2-AG hydrolysis activity at 16 mg/kg, ip after 4 hrs relative to control. Particulars: route intraperitoneal. It is filed as functional. An outline of the steps:
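Brain membranes from mice given 4-40 mg kg^-1 i.p. for 4 h were assayed for 2-AG hydrolysis by LC-MS substrate assay. Activity is expressed relative to vehicle control.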

In assay [13] the test system is Mus musculus. The experiment in a line: Analgesic activity against CB1 receptor deficient C57B1/6J mouse at 16 mg/kg, ip. In kind it is functional, organism-based. More on the design: dose 16 mg/kg. An outline of the steps:
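Male C57Bl/6J mice, 6-8 weeks, 20-26 g, given 16 mg kg^-1 i.p. in 4:1 v/v PEG300:Tween80 at 4 μl g^-1; vehicle controls received PEG300:Tween80 alone. Cannabinoid effects were scored in the tetrad test.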

Cannabinoid receptor 2 (Homo sapiens), sequence (P34972 whole entry): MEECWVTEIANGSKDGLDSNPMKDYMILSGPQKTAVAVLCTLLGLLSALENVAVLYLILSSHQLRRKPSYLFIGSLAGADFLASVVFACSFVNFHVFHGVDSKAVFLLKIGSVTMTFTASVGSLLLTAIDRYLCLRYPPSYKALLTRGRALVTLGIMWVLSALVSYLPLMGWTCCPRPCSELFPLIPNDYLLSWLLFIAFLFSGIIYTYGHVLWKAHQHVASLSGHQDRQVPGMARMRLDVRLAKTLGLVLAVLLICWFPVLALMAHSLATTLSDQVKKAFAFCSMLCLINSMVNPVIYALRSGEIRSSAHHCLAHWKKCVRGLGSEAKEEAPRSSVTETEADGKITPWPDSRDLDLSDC

What is called IC50 is the point on the concentration scale where inhibition reaches its midpoint. A low value points to inhibition by little substance. For the molecule `O=C(Oc1ccc([N+](=O)[O-])cc1)N1CCC(C(O)(c2ccc3c(c2)OCO3)c2ccc3c(c2)OCO3)CC1`, in assay [1], the 50% inhibitory concentration (IC50) was found to be 4 µM. In addition, the inhibition entry in [2], in [3], in assay [5], in assay [10] and in assay [11] was “inactive” in each case. The outcome in [4], in assay [8] and in assay [13] was inactive. Moreover, the result in [6] and in [9] was Active. Further, the inhibition result in assay [7] is “Dose-dependent effect”. Also, the Activity in assay [12] is given as 35%.
